# Screens deposited in PubChem BioAssay by several laboratories.
# A selection: hits, their analogues and other compounds. The true share with any hit is near 1.4%.
# DDE Tn7 FP inh – DD(E)-Tn7 binding inhibition, primary FP screen; P02675; FP displacement of FITC-Tn7 peptide from fibrin DD(E); 0% = median of compound wells per plate; inhibition, % at 8.3 µM; 370,000 tested, 0.13% active;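 active means inhibition above the mean of compounds falling within the control limits plus 3 SD of them, cut at about 14% in these data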;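 further: 0% = plate median of compound wells and 100% = 10 µM Aha-Tn7 peptide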
# Target sequence (P02675 whole entry, looked up): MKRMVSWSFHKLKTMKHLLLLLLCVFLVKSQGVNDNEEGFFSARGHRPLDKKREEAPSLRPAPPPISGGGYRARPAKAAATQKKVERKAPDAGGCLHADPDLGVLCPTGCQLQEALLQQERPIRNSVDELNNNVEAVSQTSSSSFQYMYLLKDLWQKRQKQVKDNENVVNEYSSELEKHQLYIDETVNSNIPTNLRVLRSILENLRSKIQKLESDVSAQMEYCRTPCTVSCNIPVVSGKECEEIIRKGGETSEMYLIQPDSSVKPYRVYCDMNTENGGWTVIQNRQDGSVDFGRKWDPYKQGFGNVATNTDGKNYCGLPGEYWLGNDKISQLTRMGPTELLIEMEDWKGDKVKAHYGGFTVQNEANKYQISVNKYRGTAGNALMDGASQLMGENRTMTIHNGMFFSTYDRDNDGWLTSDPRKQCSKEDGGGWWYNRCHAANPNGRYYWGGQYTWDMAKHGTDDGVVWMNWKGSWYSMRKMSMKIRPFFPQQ
#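 Assay system: Fibrin-DD(E) protein isolated from polymerized human fibrin clots; read-out basis: percent inhibition; medium: Tris/NaCl/CaCl2 buffer, pH 7.8; signal: FP measurement; incubation: 10 min plus 3 h, room temperature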
# RTF Ca sens act – cardiac RTF calcium sensitization; P19429+P45379; IANBD-labeled TnC RTF fluorescence at EC20 calcium; 0% EC20 calcium, 100% full calcium; activation, % at 7.2 µM; 340,000 tested, 0.24% active;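 active means activation above the mean over all tested compounds plus 3 SD, cut at about 30% in these data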;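 further: rise in fluorescence read as greater calcium sensitivity of cardiac thin filaments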
# CRFBP-R2 block – antagonists of CRF-binding protein/CRF-R2 receptor complex; HEK293 CRF-R2/CRF-BP, CRF-induced calcium fluorescence; inhibition, % at 11.8 µM; 350,000 tested, 0.59% active;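 active means inhibition of the ligand-induced calcium signal above about 50% at the single tested concentration, limit read from the data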
# RTF Ca sens inh – cardiac RTF calcium desensitization | inhibition, % at 7.15 µM | IANBD-labeled cardiac RTF, Ca2+ fluorescence | P19429+P45379 | 340,000 tested, 0.12% active;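 active means inhibition above the mean inhibition of all tested compounds plus 3 SD, cut at about 17% in these data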;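 further: assay run at fixed EC70 calcium of 1.6 mM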
# DDE Tn6 FP inh – DD(E)-Tn6 binding inhibition, primary FP screen; P02675; Fibrin DD(E) TRITC-Tn6 fluorescence polarization displacement; inhibition, % at 8.3 µM; 370,000 tested, 0.21% active;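 active means inhibition above a per-campaign cutoff: mean of compounds within control limits plus 3 SD, cut at about 15% in these data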;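 further: 0% = median of all compound wells on the plate and 100% = blocking peptide control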
# CRFBP-R2 agonist – CRF-BP/CRF-R2 complex agonism. HEK293 CRF-R2/CRF-BP, calcium dye fluorescence (FLIPR); percent of saturating CRF peptide response. activation, % at 13.2 µM. 350,000 tested, 0.46% active. AID 588473;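 active means activation of at least 50%, plus an integration ratio under a set limit after plate pattern correction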;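 further: plate controls were neutral control wells without compound for no effect and CRF at EC100 for full effect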
# An asterisk follows results filed as active; · = not tested or not shown.
SMILES,DDE Tn7 FP inh,RTF Ca sens act,CRFBP-R2 block,RTF Ca sens inh,DDE Tn6 FP inh,CRFBP-R2 agonist
Cc1nc(C)c(Cc2ccccc2Cl)c(=O)[nH]1,-3,12,30,-7,2,-1
CCN(CC)c1ccc(/C=C/c2cccc[n+]2C)c(OC)c1,-29,75*,-90,-96,-6,55*
CC1=NOC(=O)/C1=C\c1ccc(-c2ccc(Br)cc2C(=O)O)o1,-3,4,-4,3,-5,4
COc1cc([N+](=O)[O-])ccc1N/C=C/C(=O)c1cccs1,-6,287*,-117,-493,-5,84*
COc1ccc(C2C(C(=O)Nc3cc(OC)c(OC)c(OC)c3)CCC(=O)N2c2ccc(OC)cc2)cc1 (stereo not given),2,·,·,·,-4,·
O=C(C(=Cc1ccc(O)cc1)c1ccccc1)c1ccccc1,-6,·,·,·,-7,·
CN(C)[C@@H]1CCN(c2ccc3c(c2)O[C@@H]2CCN(C2)S3(=O)=O)C1,-3,·,·,·,5,·
O=C(/C=C/c1ccccc1[N+](=O)[O-])N1CCOCC1,3,-4,63*,2,5,0
O=C(Nc1ccc(C(=O)N2CCCC2)cc1)c1ccccc1F,·,10,66*,-2,·,1
Cc1ccc(NC(=O)Cn2nnc(-c3ccncc3)n2)cc1C,-8,·,·,·,-1,·
Cn1c(=O)c2cc3ccc(Cl)cc3nc2n(C)c1=O,-4,·,52*,·,4,-1
CC1(C)CC(=O)C2=C(C1)Nc1ccccc1NC2,1,11,-21,-14,0,55*
COC(=O)[C@]12C[C@H](CC(=O)NCCc3ccccc3OC)C(=O)N(CCc3ccc(OC)c(OC)c3)C1=C[C@H](C1CCCC1)O[C@@H]2C,5,·,·,·,2,·
CC(=O)c1cccc(Nc2cc(C)nc3ccccc23)c1,4,9,10,-14,-3,1
COC(=O)C1=C(C)NC(=O)CC1c1ccccc1F (stereo not given),1,2,0,-6,7,-1
CC(=O)Nc1sc2c(c1-c1nc3ccccc3s1)CN(C(C)C)CC2,-4,16,-49,-2,0,94*
COc1ccc(CN(C2CCCCC2C)S(=O)(=O)c2ccc(S(=O)(=O)N(C)C)cc2)cc1OC (stereo not given),-4,6,-139,-12,-6,148*
Cc1ccc(O)c(NC(=S)NC(=O)Cc2ccc(Cl)cc2)c1,-2,2,-87,-5,1,179*
COc1ccc(NS(=O)(=O)c2c(C)n(C)c(=O)n(C)c2=O)cc1OC,2,2,82*,-8,-15,0
COC(=O)C1=C/C=C\CN(C(c2ccccc2)c2ccccc2)/C=C\1C(=O)OC,2,·,52*,·,-2,1
CC(C)(C)c1cc(CCC(=O)NNC(=S)NC(=O)c2ccccc2)cc(C(C)(C)C)c1O,·,6,-119,-3,·,158*
Cc1cccc(C(=O)Nc2scc(-c3ccc(Br)cc3)c2C(=O)O)c1,-3,-11,50*,-4,-2,1
CCc1ccc2[nH]c(C(=O)Nc3ccc4c(c3)OCO4)cc2c1,-7,4,69*,0,4,-5
COc1cc(C(C(=O)NCC2CCCO2)N(C(=O)Cn2nnc3ccccc32)c2ccc(OC)c(OC)c2)ccc1O (stereo not given),0,-2,-19,-12,-2,0
CCOC(=O)C1CCCN(C(=O)c2cccc(S(=O)(=O)N(C)c3ccc(OC)cc3)c2)C1 (stereo not given),-7,-2,1,-3,4,0
SMILES,DDE Tn7 FP inh,RTF Ca sens act,CRFBP-R2 block,RTF Ca sens inh,DDE Tn6 FP inh,CRFBP-R2 agonist
Cc1ccc(-n2c(SCC(=O)Nc3ccc(Oc4ccccc4)cc3)nnc2-c2ccco2)cc1,4,·,·,·,4,·
CC1(C(=O)NS(=O)(=O)c2ccccc2)CCN1C(=O)Cc1ccc(Cl)cc1Cl (stereo not given),5,·,·,·,-3,·
O=C(NCc1cccs1)c1ccc(CS(=O)Cc2cccc(Cl)c2)o1 (stereo not given),1,2,58*,-8,-6,-1
CCOC(=O)Nc1nnc(CCc2ccccc2)s1,1,-4,-34,-24,4,2
Cc1cc(=O)[nH]c(SCC(=O)Nc2ccc(F)cc2)c1C#N,0,·,12,·,3,0
Cc1ccccc1C(=O)N(Cc1ccccn1)CC1CCCO1 (stereo not given),-3,·,·,·,0,·
O=C1N/C(=N/O)S/C1=C/c1cccc([N+](=O)[O-])c1,5,-2,17,-7,-5,-2
COc1ccc2c(c1)OC[C@H]1[C@H]2N2C(=O)c3cc(OC)c(OC)cc3NC(=O)[C@@]2(C)[C@H]1c1ccccc1,-4,-4,65*,7,-1,8
Cc1ccccc1-c1cccc2c3c([nH]c12)[C@@H]1C[C@H]2[C@@H](CN1CC3)[C@H](C)ON2C,5,·,·,·,-5,·
CC(=O)COc1ccc2cc(-c3ccccc3)c(=O)oc2c1,4,2,-18,-16,4,2
CCn1c(SCC(=O)N2CCCCC2)nc2c(c1=O)SCC2,-7,-3,52*,-3,-2,-1
CS(=O)(=O)c1ccccc1-c1nnc(NC(=O)c2ccc(S(=O)(=O)N3CCCC3)cc2)o1,-1,1,5,-12,9,6
CN(c1ccccc1)S(=O)(=O)c1ccc(Cl)c(C(=O)Nc2nc3ccccc3[nH]2)c1,1,-7,3,5,3,0
CC(C)(C)N1Cc2nnn(CC3CCCCC3)c2-c2cc(F)ccc2S1(=O)=O,5,·,·,·,6,·
O=C(O)c1ccc(-c2noc(-c3ccccc3C(F)(F)F)n2)cc1,1,12,-8,-2,6,2
CC(O)(c1cccnc1)c1nc(/C=C/c2ccccc2)cs1 (stereo not given),1,·,·,·,1,·
COc1c(Cl)cc(Cl)cc1CNc1ccc(S(N)(=O)=O)cc1,-2,-4,58*,-3,2,0
CN(CCC#N)C(=O)COC(=O)C1c2ccccc2Oc2ccccc21,0,1,0,-38,1,-1
CC(=O)N/N=C/c1cc(C(C)(C)C)cc(/C=N/NC(C)=O)c1O,5,·,-66,·,1,77*
CCCCn1c(N)c(N(Cc2ccccc2OC)C(=O)c2c(CC)noc2C)c(=O)[nH]c1=O,-6,-5,78*,-3,-6,0
COC(=O)c1c(C)[nH]c(O)c1C=Nc1ccc(Oc2ccccc2)cc1,-6,-4,-83,8,-4,59*
